Experimental data pooled from the literature.
Protocols differ between the studies behind these lines.
ST14: Suppressor of tumorigenicity 14 protein (ST14, Homo sapiens, UniProt Q9Y5Y6)
CDK2 with cyclin A2: Cyclin-dependent kinase 2, with cyclin A2 (CDK2, Homo sapiens, UniProt P24941)

| Compound | target | test | conditions | measurement | result |
| --- | --- | --- | --- | --- | --- |
| N=C(N)NCCC[C@H](NC(=O)[C@H](CCC1CCCCC1)NC(=O)[C@H](Cc1cscn1)NC(=O)CCc1ccccc1)C(=O)c1nc2ccccc2s1 | ST14 | enzyme activity, inhibitor | 0.1 µM | remaining activity | 5% |
| CNC(=O)c1cc(Oc2ccc(NC(=O)Nc3ccc(Cl)c(C(F)(F)F)c3)cc2)ccn1 | CDK2 with cyclin A2 | enzyme activity, inhibitor | 1 µM | inhibition | 81.4% |
| COc1cc(-c2cncc3c2CN(C)Cc2cc(N4CCNCC4)ccc2-3)cc(OC)c1OC | Vascular endothelial growth factor receptor 3 (FLT4, Homo sapiens, UniProt P35916) | enzyme activity, inhibitor | 1 µM | remaining activity | 86% |
| C=CC(=O)N1CCC(COCC(=O)N2CCN(c3nc(-c4cnc(N)nc4C(F)F)nc(N4CCOC[C@@H]4C)n3)CC2)CC1 | ALK tyrosine kinase receptor (ALK, Homo sapiens, UniProt Q9UM73, C1156Y) | binding, competition with immobilised ligand | 1 µM | remaining binding | 79% |
| Cc1cc([C@@H](C)Nc2ccccc2C(=O)O)c2nc(N3CCC(F)(F)CC3)c(C#N)c(=O)n2c1 | Serine/threonine-protein kinase pim-1 (PIM1, Homo sapiens, UniProt P11309) | binding, competition with immobilised ligand | 10 µM | remaining binding | 100% |
| CC(=O)Nc1c(N)nc(SCC(=O)NN)[nH]c1=O | CDK2 with cyclin A2 | enzyme activity, inhibitor | 10 nM | inhibition | 22.9% |
| N=C(N)NCCC[C@H](NC(=O)[C@H](Cc1ccc2ccccc2c1)NC(=O)[C@H](Cc1cscn1)NC(=O)CCc1ccccc1)C(=O)c1nc2ccccc2s1 | ST14 | enzyme activity, inhibitor | 0.1 µM | remaining activity | 8% |
| CNc1ncc2c(/C=C/C(=O)N3CCC(OC)CC3)nn(Cc3cccc(C(F)(F)F)c3)c2n1 | Tyrosine-protein kinase ZAP-70 (ZAP70, Homo sapiens, UniProt P43403) | enzyme activity, inhibitor, radiometric | 1 µM | remaining activity | 95% |
| CC(C)(NC(=O)[C@H](Cc1cscn1)NC(=O)CCc1ccccc1)C(=O)N[C@@H](CCCNC(=N)N)C(=O)c1nc2ccccc2s1 | ST14 | enzyme activity, inhibitor | 0.1 µM | remaining activity | 4% |
| CC(=O)Nc1c(N)nc(SCC(=O)N/N=C/c2ccc([N+](=O)[O-])cc2)[nH]c1=O | CDK2 with cyclin A2 | enzyme activity, inhibitor | 0.1 µM | inhibition | 37.6% |
